# Screens from PubChem BioAssay.
# An excerpt weighted towards active compounds, which were near 3.1% of everything screened.
# hERG rescue: compounds protecting human hERG from proarrhythmic drug block. CHO-hERG, FluxOR thallium flux, dofetilide IC70 present. activation (rescue from dofetilide block), less the hit threshold, % at 10 µM. Q12809. hit rate 0.51% among 310,000;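 active = activation above the mean of controls blocked by dofetilide plus 5 SD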;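 note: thallium influx through hERG after potassium depolarization seen as dye fluorescence rise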
# Target sequence (Q12809 whole entry, looked up): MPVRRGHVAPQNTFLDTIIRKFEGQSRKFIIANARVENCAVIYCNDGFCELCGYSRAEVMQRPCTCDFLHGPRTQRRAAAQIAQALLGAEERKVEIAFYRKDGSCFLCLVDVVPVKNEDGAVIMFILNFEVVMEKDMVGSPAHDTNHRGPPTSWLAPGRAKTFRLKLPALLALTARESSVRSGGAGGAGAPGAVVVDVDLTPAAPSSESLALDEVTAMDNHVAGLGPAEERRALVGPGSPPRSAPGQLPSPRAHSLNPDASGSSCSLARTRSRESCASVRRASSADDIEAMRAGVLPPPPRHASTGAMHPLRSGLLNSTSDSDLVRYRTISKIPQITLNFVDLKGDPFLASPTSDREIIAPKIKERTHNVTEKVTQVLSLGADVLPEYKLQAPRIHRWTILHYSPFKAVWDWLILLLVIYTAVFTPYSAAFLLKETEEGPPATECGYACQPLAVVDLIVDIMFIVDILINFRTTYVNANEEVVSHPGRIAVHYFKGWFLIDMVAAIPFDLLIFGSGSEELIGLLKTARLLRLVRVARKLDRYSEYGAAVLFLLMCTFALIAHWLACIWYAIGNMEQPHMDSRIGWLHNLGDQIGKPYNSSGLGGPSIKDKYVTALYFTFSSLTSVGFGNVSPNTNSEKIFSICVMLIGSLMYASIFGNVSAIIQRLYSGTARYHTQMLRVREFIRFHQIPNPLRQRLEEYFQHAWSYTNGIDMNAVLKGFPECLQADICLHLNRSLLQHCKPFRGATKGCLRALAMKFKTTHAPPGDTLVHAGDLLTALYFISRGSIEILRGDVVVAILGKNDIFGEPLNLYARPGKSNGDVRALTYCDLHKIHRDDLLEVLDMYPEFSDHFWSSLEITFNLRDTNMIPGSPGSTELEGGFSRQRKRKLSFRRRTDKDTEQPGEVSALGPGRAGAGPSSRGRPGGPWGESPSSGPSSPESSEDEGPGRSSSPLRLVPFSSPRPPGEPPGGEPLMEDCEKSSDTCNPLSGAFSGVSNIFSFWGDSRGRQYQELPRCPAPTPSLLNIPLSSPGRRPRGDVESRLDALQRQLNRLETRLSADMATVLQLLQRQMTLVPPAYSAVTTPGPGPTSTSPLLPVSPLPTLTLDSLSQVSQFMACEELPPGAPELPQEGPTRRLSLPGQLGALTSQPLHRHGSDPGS
# KCNQ1 pot: potentiators or activators of human KCNQ1 potassium channel; P51787; CHO-K1 KCNQ1, thallium flux FluxOR fluorescence; active compounds read high; B-score at 10 µM; hit rate 0.35% among 310,000; AID 2648;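 active = fluorescence ratio B-score, a plate-corrected score, at least three library SD, with initial intensity B-score within 5 SD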
#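 Medium – assay buffer, equal DMSO in all wells · Material – CHO-K1 cell line with stable KCNQ1 potassium channel expression · Signal – kinetic FluxOR thallium fluorescence, 10-s 1-Hz baseline, 110-s post-stimulus read · Compound – single concentration per compound, DMSO matched to controls · Schedule – 37 °C overnight plating, 90-min dark dye load, 20-min compound pretreatment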
# KCNQ1 block: blocks the human KCNQ1 potassium channel | B-score at 10 µM | hit rate 1.3% among 310,000 | CHO-K1 KCNQ1, FluxOR thallium flux fluorescence; active compounds read high | P51787;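 active = compounds whose thallium flux B-score, printed positive for inhibition, exceeds three library SD while starting fluorescence stays within three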;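 note: channel opened by potassium depolarization with thallium stimulus after 20 min compound exposure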
# KCNK3 block: human KCNK3 channel inhibition, primary screen | AID 602410 | hit rate 0.84% among 340,000 | B-score at 10 µM | O14649 | CHO-KCNK3 thallium flux, FluxOR fluorescence; active compounds read low;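 active = B-score under library mean minus 4 SD, starting fluorescence ratio at most library mean plus 5 SD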;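 note: more negative B-score means stronger inhibition of thallium flux through KCNK3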
# KCNK9 inh: human KCNK9 channel inhibition | HEK293 KCNK9, FluxOR thallium flux fluorescence; active compounds read low | B-score at 10 µM | hit rate 1.2% among 310,000 | Q9NPC2;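 active = ratio B-score over 3 SD below the library mean, with starting fluorescence within 5 SD of its mean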;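 note: negative B-score means less thallium flux so channel inhibition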
# KCNK9 inh conf: human KCNK9 inhibitor confirmation; shares compounds with KCNK9 inh; HEK293 KCNK9 cells, FluxOR thallium flux fluorescence; inhibition, % at 10 µM; hit rate 43% among 4,900; AID 492992;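 active = thallium signal inhibited by more than 5 SD of the compound-free buffer control wells, on both duplicate plates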;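 note: 0% = assay buffer control wells without compound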
# Kir21 sel: mouse Kir2.1 off-target activity of KCNK9 modulators; AID 492993; Kir2.1 cells, FluxOR thallium flux fluorescence; shares compounds with KCNK9 inh; hit rate 4% among 4,900; inhibition, % at 10 µM;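 active = thallium signal drop more than 5 SD beyond the mean of the no-compound control wells, seen in both duplicate plates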;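 note: signal is fluorescence rise after thallium addition divided by baseline fluorescence; plate controls were assay buffer only for no effect and full block by chlorpromazine control for full effect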
# HEK293 Tl ctr: second check of KCNK9 modulator effects in non-induced HEK293 cells; shares compounds with KCNK9 inh; FluxOR thallium flux; inhibition, % at 10 µM; hit rate 40% among 4,900; AID 492997;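 active = thallium signal drop beyond 5 SD of the untreated control mean, on both duplicate plates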;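 note: plate controls were buffer only IC0 wells for no effect and SID17386958 at its maximal inhibitory level for full effect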
# An asterisk follows results filed as active; i = inactive; / = no result shown.
SMILES,hERG rescue,KCNQ1 pot,KCNQ1 block,KCNK3 block,KCNK9 inh,KCNK9 inh conf,Kir21 sel,HEK293 Tl ctr
O=C(Oc1ccccc1)c1ccccc1OS(=O)(=O)c1ccccc1,0.3,i,i,i,-9.48*,44.0%*,i,34.5%*
COc1ccc(N2CCN(C(=O)CNC(=O)Cn3cnc4sc(C)c(C)c4c3=O)CC2)cc1,-7.4,i,i,i,i,/,/,/
O=C(N/N=C/c1ccc(N2CCOCC2)cc1)c1ccncc1,/,/,/,i,/,/,/,/
Cc1cc(C)c(NC(=O)C2CC(=O)N(C3CCCC3)C2)c(C)c1 (stereo unspecified),/,/,/,i,/,/,/,/
O=C(C/C=N/OCc1ccc(F)cc1Cl)c1cnc(-c2ccccc2)s1,-6.8,i,i,i,i,i,i,i
CC(C)Oc1ccc(C(=O)/C(=C\c2cccs2)c2nc3ccccc3o2)cc1,-12.0,i,i,i,i,i,i,i
Cc1ccc(NC(=S)NCCc2ccccc2)c(C)c1,-6.6,i,i,i,i,/,/,/
Cc1ccc(S(=O)(=O)NN2C(=O)/C(=C/c3ccc(C(=O)O)cc3)SC2=S)cc1,-5.2,i,i,i,i,/,/,/
CCOc1ccccc1NC(=O)COc1ccc2ccc(=O)oc2c1,-2.4,i,i,i,i,/,/,/
COc1ccccc1N1CCN(C2CCCN(C(=O)CC(F)(F)F)C2)CC1 (stereo unspecified),-7.9,i,i,i,i,/,/,/
Cc1ccc(-c2nn(-c3ccccc3)cc2/C=N/NC(=O)c2ccc(Br)o2)cc1,/,/,/,i,/,/,/,/
O=C(Cn1ncn2c(cc3ccccc32)c1=O)NCCc1cccs1,-2.8,i,i,i,i,/,/,/
COc1ccc(-c2noc(C3CCCN(C(=O)c4cccc(C)c4)C3)n2)cc1 (stereo unspecified),-4.0,i,i,i,i,i,i,i
CCN(Cc1ccccc1)C(c1ccc(Cl)cc1)c1nnnn1C(C)(C)C (stereo unspecified),-2.7,i,i,i,-10.4*,59.0%*,i,54.0%*
Cc1oc(-c2cccs2)nc1CN1CCC(c2ccccc2)CC1,-11.0,i,i,i,i,i,i,i
CCOC(=O)c1c(NC(=O)CSc2nnc(-c3ccc(Cl)cc3)o2)sc2c1CCC2,-11.4,i,i,i,i,i,i,i
C/C(=N\NC(=O)c1c(Br)c(C)nn1C)c1ccc(NC(=O)c2ccoc2C)cc1,-5.0,i,i,i,i,/,/,/
Cc1ccc(SC[C@H](C)CN2CC[C@H](C)CCC2=O)cc1,-7.5,i,i,i,i,i,i,i
CCOC(=O)c1cc(NC(=O)Nc2ccc(Br)cc2)c(C)nc1C,-4.7,i,i,i,i,i,i,i
CC(C)n1nc(C(=O)Nc2nnc(SCc3c(Cl)cccc3Cl)s2)c2ccccc2c1=O,-14.6,i,i,i,i,i,i,i
Cc1cc(C)c(C)c(S(=O)(=O)N[C@@H](C)C(=O)OCC(=O)NC2CCCC(C)C2C)c1C (stereo partly specified),/,/,/,i,/,/,/,/
Cc1cc(C)c2cc(C(=O)N3CCC(Cc4ccccc4)CC3)[nH]c2c1,-12.6,i,i,i,i,i,i,i
FC(F)(F)c1nnc(-c2ccccc2)nc1Sc1ccc(Cl)cc1,-17.6,i,i,i,i,i,i,i
COc1ccc(C(=O)Nc2cc3c(cc2N2CCCCC2)n(C)c(=O)n3C)cc1OC,-8.8,i,i,i,i,/,/,/
CCOc1ccc(NC(=O)COc2ccc(C(=O)NCC3CCCO3)cc2OC)cc1 (stereo unspecified),/,/,/,i,/,/,/,/
SMILES,hERG rescue,KCNQ1 pot,KCNQ1 block,KCNK3 block,KCNK9 inh,KCNK9 inh conf,Kir21 sel,HEK293 Tl ctr
O=C(c1ccco1)N(CCC(c1ccccc1)c1ccco1)Cc1ccco1 (stereo unspecified),-19.3,i,i,i,-8.2*,40.0%*,i,36.5%*
CCSC1=C(C#N)C(c2cccs2)C(C(=O)OC)=C(C)N1 (stereo unspecified),-3.3,i,i,i,i,/,/,/
Cc1ccc(OCc2n[nH]c(=S)n2Cc2ccccc2)cc1,-4.0,i,i,i,i,/,/,/
Cc1ccc(C)c(OCC(O)CN2CCN(CCN3C(=O)c4cccc5cccc(c45)C3=O)CC2)c1 (stereo unspecified),-27.0,i,i,i,i,i,i,i
COc1cccc(/C=C2\SC(=S)N(C(Cc3ccccc3)C(=O)O)C2=O)c1 (stereo unspecified),-10.9,i,i,i,i,i,i,i
Cc1ccc2nc(NC(=S)NC(=O)c3ccco3)sc2c1,35.5*,57*,i,i,i,i,i,i
CCOC(=O)c1cc2sccc2n1CC(=O)O,-5.7,i,i,i,i,/,/,/
COc1cccc(C(=O)N2CCCC(Nc3ccc(C)c(C)c3)C2)c1 (stereo unspecified),-7.2,i,i,i,i,i,i,i
Cc1cc(C)n(CCNC(=O)C2CCC(=O)N(Cc3ccc(Cl)cc3)C2)n1 (stereo unspecified),-4.8,i,i,i,i,/,/,/
O=C(c1cccc(-c2ccccc2)c1)N1CC[C@@H](N2CCC(O)CC2)[C@H](O)C1,-2.7,i,i,i,i,/,/,/
Cc1ccc(N(C(=O)Nc2ccccc2)C2=NCCC2)cc1,-5.0,i,i,i,i,/,/,/
CCCCC1=C(C(=O)OCC)C(C(=O)OCC)Oc2ccccc21 (stereo unspecified),/,/,/,i,/,/,/,/
CC(C)C(C)NC(=O)COC(=O)C1CCN(S(=O)(=O)c2ccc3c(c2)OCCO3)CC1 (stereo unspecified),-10.6,i,i,i,i,/,/,/
CSc1nnc(-c2ccccc2N=Cc2c(C)[nH]n(-c3ccc4ccccc4c3)c2=O)c(=O)[nH]1,-13.2,i,i,i,i,i,i,i
O=C(NNC(=S)NC1CCCCC1)c1ccccc1Br,-5.8,i,i,i,i,/,/,/
COC(=O)C(Oc1ccc2c(-c3ccc(OC)cc3)cc(=O)oc2c1)c1ccccc1 (stereo unspecified),-7.2,i,i,i,-9.35*,54.5%*,i,35.5%*
COc1cc2c3nc4n(c(=O)c3n(CC(=O)NCC3CCCO3)c2cc1OC)CCS4 (stereo unspecified),-3.0,i,i,i,i,/,/,/
O=C(CN1CCN(c2cccc(Cl)c2)CC1)NC1CCCc2ccccc21 (stereo unspecified),-14.4,i,i,i,i,i,i,i
COC(=O)c1ccccc1C(=O)N1CCCC(CNC(=O)c2ccc(F)cc2)C1 (stereo unspecified),-3.8,i,i,i,i,/,/,/
